Source: ChEMBL document CHEMBL3751849, “Design, Synthesis, and Biological Characterization of Novel Mitochondria Targeted Dichloroacetate-Loaded Compounds with Antileukemic Activity” (J Med Chem, 2016)
Active and inactive are the calls of the source. The calls are words filed in the database; no cut-off is given here.

What was measured:
[1] = Cytotoxicity against human MEC1 cells at 30 uM after 48 hrs by MTT assay; type: cell-based; details: mec1, 48 h
Method in brief: (§1)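 Cells seeded at 1 × 10^6 cells/mL. JVM-2, MAVER and HL-60 were grown in RPMI-1640; MEC-1 and MEC-2 were grown in IMDM. Primary cells were grown in RPMI-1640. All media carried 10% FBS, L-glutamine and penicillin/streptomycin. Test agents were added at 3–300 μM, and DCA at 1–30 mM.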

[2] = Cytotoxicity against human HL60 cells at 30 uM after 48 hrs by MTT assay; type: cell-based; details: hl-60, 48 h; method in brief: as §1
[3] = Cytotoxicity against human MEC2 cells at 30 uM after 48 hrs by MTT assay; type: cell-based; details: mec2, 48 h; method in brief: as §1
[4] = Cytotoxicity against human Maver1 cells at 30 uM after 48 hrs by MTT assay; type: cell-based; details: maver1, 48 h; method in brief: as §1
[5] = Cytotoxicity against human JVM2 cells at 30 uM after 48 hrs by MTT assay; type: cell-based; details: jvm-2, 48 h; method in brief: as §1
[6] = (§2) Cytotoxicity against human MEC1 cells after 48 hrs by MTT assay; type: functional, cell-based; details: MEC1, 48 h; method in brief: as §1
MEC1 = assay: as §2; type: functional, cell-based; method in brief: as §1
[7] = (§3) Cytotoxicity against human Maver1 cells after 48 hrs by MTT assay; type: functional, cell-based; details: Maver1, 48 h; method in brief: as §1
Maver1 = assay: as §3; type: functional, cell-based; method in brief: as §1
B-CLL = assay: Induction of p21 protein level in human primary B-CLL cells at 300 uM after 24 to 48 hrs by Western blot analysis; type: functional, cell-based
Method in brief: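 Primary B-CLL patient cells treated 24 or 48 h, lysed and analysed by Western blot using anti-p21 (C-19) antibody to detect p21 protein induction.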

Leukemia cell [8] = assay: Reduction in basal oxygen consumption rate of mitochondria in human leukemia cells at 300 uM after 3 hrs by seahorse analyzer; type: functional
Method in brief: (§4)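 Leukemic cells were treated for 3 h at 300 μM, then plated at 3 × 10^5 cells/well on poly-L-lysine. They were held 1 h at 37 °C without CO2 and run on an XFe96 Mito stress test. Additions were made sequentially: oligomycin 1.0 μM, FCCP 1.0 μM, then antimycin A plus rotenone at 1.0 μM each. OCR was expressed as pmol O2/min and normalized to cell number. Coupling efficiency and spare capacity were calculated after subtracting non-mitochondrial OCR. Data are from six independent experiments.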

Plasma [9] = assay: Retention time in BALB/c mouse plasma at 57 mg/kg, sc after 4 hrs by HPLC-MS analysis; type: ADME, organism-based; details: in vivo
Method in brief: (§5)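 Female BALB/c mice, 8 weeks old (n = 12), received one sc dose of 57 mg/kg in 200 μL PBS/25% DMSO. Tail-vein blood was drawn at 1, 2.5, 4, 5.5, 7, 16 and 24 h, and plasma was stored at −80 °C. Plasma (100 μL) was diluted in 300 μL acetonitrile/water/TFA and filtered. It was then analysed by nano-HPLC-MS on a C-18 column, using a 15-min water-to-acetonitrile gradient with 0.1% formic acid.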

Leukemia cell [10] = assay: Reduction in mitochondrial spare respiratory capacity in human leukemia cells pretreated at 300 uM for 3 hrs followed by antimycin A/rotenone addition by seahorse analyzer; type: functional, cell-based; method in brief: as §4
PBMC = assay: Cytotoxicity against human PBMC cells after 48 hrs by MTT assay; type: cell-based; method in brief: as §1
JVM-2 [11] = assay: Induction of apoptosis in human JVM2 cells assessed as late apoptotic cells at 300 uM after 48 hrs by annexin V-FITC/PI-staining based FACS analysis (reference value: 11%); type: functional
Leukemia cell [12] = assay: Reduction in mitochondrial coupling efficiency in human leukemia cells pretreated at 300 uM for 3 hrs followed by antimycin A/rotenone addition by seahorse analyzer; type: functional, cell-based; method in brief: as §4
[13] = Induction of apoptosis in human primary B-CLL cells assessed as early apoptotic cells at 300 uM after 48 hrs by annexin V-FITC/PI-staining based FACS analysis (reference value: 10.7%); type: functional
JVM-2 [14] = assay: Induction of apoptosis in human JVM2 cells assessed as early apoptotic cells at 300 uM after 48 hrs by annexin V-FITC/PI-staining based FACS analysis (reference value: 1.6%); type: functional
Plasma [15] = assay: Metabolic stability in BALB/c mouse plasma assessed as compound remaining at 57 mg/kg, sc after >5 hrs by HPLC-MS analysis; type: ADME, organism-based; details: in vivo; method in brief: as §5
[16] = Cell cycle arrest in human JVM2 cells assessed as accumulation at S phase at 300 uM after 48 hrs by BrdU/PI-staining based FACS analysis (reference value: 40%); type: functional; details: JVM-2
[17] = Upregulation of p21 mRNA expression in human primary B-CLL cells at 300 uM after 24 to 48 hrs by qRT-PCR analysis; type: functional, cell-based
[18] = (§6) Cytotoxicity against human JVM2 cells after 48 hrs by MTT assay; type: functional, cell-based; details: JVM-2, 48 h; method in brief: as §1
JVM-2 [19] = assay: as §6; type: functional, cell-based; method in brief: as §1
[20] = Induction of apoptosis in human primary B-CLL cells assessed as late apoptotic cells at 300 uM after 48 hrs by annexin V-FITC/PI-staining based FACS analysis (reference value: 8.5%); type: functional
[21] = (§7) Cytotoxicity against human MEC2 cells after 48 hrs by MTT assay; type: functional, cell-based; details: MEC2, 48 h; method in brief: as §1
MEC2 = assay: as §7; type: functional, cell-based; method in brief: as §1
Leukemia cell [22] = assay: Reduction in maximal oxygen consumption rate of mitochondria in human leukemia cells pretreated at 300 uM for 3 hrs followed by FCCP addition by seahorse analyzer; type: functional; method in brief: as §4
[23] = (§8) Cytotoxicity against human HL60 cells after 48 hrs by MTT assay; type: functional, cell-based; details: HL-60, 48 h; method in brief: as §1
HL-60 = assay: as §8; type: functional, cell-based; method in brief: as §1
Plasma [24] = assay: Drug metabolism in BALB/c mouse plasma at 57 mg/kg, sc after >5 hrs by HPLC-MS analysis; type: ADME, organism-based; details: in vivo; method in brief: as §5
[25] = Induction of apoptosis in human primary B-CLL cells assessed as early apoptotic cells at 30 mM after 48 hrs by annexin V-FITC/PI-staining based FACS analysis (reference value: 10.7%); type: functional
JVM-2 [26] = assay: Induction of apoptosis in human JVM2 cells assessed as late apoptotic cells at 10 mM after 48 hrs by annexin V-FITC/PI-staining based FACS analysis (reference value: 11%); type: functional
Method in brief: (§9)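 JVM-2 cells seeded at 1 × 10^6 cells/mL in RPMI-1640 with 10% FBS and treated 48 h. Annexin V-FITC/PI staining read by flow cytometry, giving percentage of apoptotic leukemic cells. Mean ± SD of at least three independent experiments; p < 0.05 versus untreated cultures.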

[27] = Induction of apoptosis in human primary B-CLL cells assessed as late apoptotic cells at 30 mM after 48 hrs by annexin V-FITC/PI-staining based FACS analysis (reference value: 8.5%); type: functional
[28] = Cell cycle arrest in human JVM2 cells assessed as accumulation at S phase at 30 mM after 48 hrs by BrdU/PI-staining based FACS analysis (reference value: 40%); type: functional; details: JVM-2
JVM-2 [29] = assay: Induction of apoptosis in human JVM2 cells assessed as early apoptotic cells at 10 mM after 48 hrs by annexin V-FITC/PI-staining based FACS analysis (reference value: 1.6%); type: functional; method in brief: as §9
[30] = Cytotoxicity against human Maver1 cells at 3 to 300 uM uM after 48 hrs by MTT assay; type: cell-based; details: maver1, 48 h; method in brief: as §1
[31] = Cytotoxicity against human MEC1 cells at 3 to 300 uM after 48 hrs by MTT assay; type: cell-based; details: mec1, 48 h; method in brief: as §1
[32] = Cytotoxicity against human HL60 cells at 3 to 300 uM after 48 hrs by MTT assay; type: cell-based; details: hl-60, 48 h; method in brief: as §1
[33] = Cytotoxicity against human MEC2 cells at 3 to 300 uM after 48 hrs by MTT assay; type: cell-based; details: mec2, 48 h; method in brief: as §1
[34] = Cytotoxicity against human JVM2 cells at 3 to 300 uM after 48 hrs by MTT assay; type: cell-based; details: jvm-2, 48 h; method in brief: as §1

In the case of `CC(=O)OCC(COC(C)=O)(COC(C)=O)NC(=O)CCCCC[P+](c1ccccc1)(c1ccccc1)c1ccccc1.[Br-]`, the Activity [1] is reported as “Toxic”, the Activity [2] is reported as “Toxic” and the Activity [3] is reported as “Toxic”. For the same compound, the Activity [4] was “Toxic” and the Activity [5] was “Toxic”.

In the case of `O=C(NCCN(CCNC(=O)C(Cl)Cl)CCNC(=O)C(Cl)Cl)C(Cl)Cl`, the IC50 [6] is reported as 0.4 mM, the Activity (MEC1) is reported as “Dose-dependent effect” and the IC50 [7] is reported as 0.55 mM. For the same compound, the Activity (Maver1) was “Dose-dependent effect”, the Activity (B-CLL) was “Active” and the Activity (Leukemia cell [8]) was “Active”. For the same compound, the Retention_time (Plasma [9]) was 0.455 min, the Activity (Leukemia cell [10]) was “Active” and the IC50 (PBMC) was 1.26 mM. For the same compound, the Activity (JVM-2 [11]) was 25.5%, the Activity (Leukemia cell [12]) was “Active” and the Activity [13] was 14.4%. For the same compound, the Activity (JVM-2 [14]) was 1.1%, the Stability (Plasma [15]) was “Stable” and the Activity [16] was 22%. For the same compound, the Activity [17] was “Active”, the IC50 [18] was 0.41 mM and the Activity (JVM-2 [19]) was “Dose-dependent effect”. The Activity [20] was 42.8%, the IC50 [21] was 0.37 mM and the Activity (MEC2) was “Dose-dependent effect”. For the same compound, the Activity (Leukemia cell [22]) was “Active”, the IC50 [23] was 0.34 mM and the Activity (HL-60) was “Dose-dependent effect”. For the same compound, the Drug metabolism (Plasma [24]) was “metabolite_notdetected”.

For `O=C(O)C(Cl)Cl` [DICHLOROACETIC ACID], the IC50 [6] was 8.29 mM, the IC50 [7] was 11.8 mM and the Activity (B-CLL) was “Active”. The Activity [25] was 20.7%, the Activity (JVM-2 [26]) was 26.8% and the Activity [27] was 45.4%. The Activity [17] was “Active”, the IC50 [18] was 11.5 mM and the IC50 [21] was 12.2 mM. For the same compound, the Activity [28] was 15%, the IC50 [23] was 13.9 mM and the Activity (JVM-2 [29]) was 2.8%.

For `C[N+](CCNC(=O)C(Cl)Cl)(CCNC(=O)C(Cl)Cl)CCNC(=O)C(Cl)Cl`, the Activity (Leukemia cell [8]) was “inactive”.

With `CC(C)(C)OC(=O)NCC[N+](C)(CCNC(=O)OC(C)(C)C)CCNC(=O)OC(C)(C)C.[I-]` the Activity [30] was “Non-toxic”, the Activity [31] was “Non-toxic” and the Activity [32] was “Non-toxic”. The Activity [33] was “Non-toxic” and the Activity [34] was “Non-toxic”.

With `CC(C)(C)OC(=O)NCCN(CCNC(=O)OC(C)(C)C)CCNC(=O)OC(C)(C)C` the Activity (JVM-2 [11]) was 10.9%, the Activity [30] was “Non-toxic” and the Activity [31] was “Non-toxic”. For the same compound, the Activity [32] was “Non-toxic”, the Activity (JVM-2 [14]) was 1.3% and the Activity [16] was 41%. The Activity [33] was “Non-toxic” and the Activity [34] was “Non-toxic”.
